Compound activity: PubChem BioAssay, Johns Hopkins Ion Channel Center
Kir21 inh: blocks the mouse Kir2.1 inward-rectifier potassium channel. 0.85% of 310,000 active. P35561. B-score at 10 µM. AID 1672. HEK293-Kir2.1, FluxOR thallium flux fluorescence; active compounds read low;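 active = fluorescence ratio B-score at or below minus 3 SD of library scores, with starting-brightness B-score within 2 SD, cut at about -4.2 in these data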;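 also: channel flux triggered by added potassium and thallium sulfate stimulus; B-score of peak minus minimum fluorescence over baseline after thallium stimulus; more negative B-score means stronger Kir2.1 block with less thallium influx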
KCNQ1 inh: human KCNQ1 channel inhibition; CHO-K1 KCNQ1, FluxOR thallium flux fluorescence; active compounds read high; 1.3% of 310,000 active; P51787; B-score at 10 µM; AID 2642;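 active = compounds whose thallium flux B-score, printed positive for inhibition, exceeds three library SD while starting fluorescence stays within three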;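 also: channel opened by potassium depolarization with thallium stimulus after 20 min compound exposure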
KCNQ1 pot: human KCNQ1 channel potentiation or activation. CHO-K1 KCNQ1, thallium flux FluxOR fluorescence; active compounds read high. B-score at 10 µM. 0.35% of 310,000 active;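 active = fluorescence ratio B-score, a plate-corrected score, at least three library SD, with initial intensity B-score within 5 SD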
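Medium – assay buffer, equal DMSO in all wells · Material – CHO-K1 cell line with stable KCNQ1 potassium channel expression · Signal – kinetic FluxOR thallium fluorescence, 10-s 1-Hz baseline, 110-s post-stimulus read · Compound – single concentration per compound, DMSO matched to controls · Schedule – 37 °C overnight plating, 90-min dark dye load, 20-min compound pretreatment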
KCNK3 block: human KCNK3 channel inhibition, primary screen; 0.84% of 340,000 active; CHO-KCNK3 thallium flux, FluxOR fluorescence; active compounds read low; B-score at 10 µM; AID 602410;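 active = B-score under library mean minus 4 SD, starting fluorescence ratio at most library mean plus 5 SD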;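 also: more negative B-score means stronger inhibition of thallium flux through KCNK3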
Target sequence (O14649 whole entry, looked up): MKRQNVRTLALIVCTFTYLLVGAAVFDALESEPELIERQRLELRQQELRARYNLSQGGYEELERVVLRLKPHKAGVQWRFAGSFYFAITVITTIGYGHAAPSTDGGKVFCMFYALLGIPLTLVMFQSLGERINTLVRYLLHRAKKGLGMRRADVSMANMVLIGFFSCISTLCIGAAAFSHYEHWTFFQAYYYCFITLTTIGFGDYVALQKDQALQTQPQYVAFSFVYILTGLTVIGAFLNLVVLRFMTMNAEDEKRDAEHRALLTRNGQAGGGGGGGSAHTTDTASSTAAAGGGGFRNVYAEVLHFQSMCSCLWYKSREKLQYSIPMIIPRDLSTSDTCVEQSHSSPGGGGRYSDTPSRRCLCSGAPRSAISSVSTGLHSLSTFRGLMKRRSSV
hERG rescue: compounds protecting human hERG from proarrhythmic drug block; CHO-hERG, FluxOR thallium flux, dofetilide IC70 present; activation (rescue from dofetilide block), less the hit threshold, % at 10 µM; 0.51% of 310,000 active;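 active = activation above the mean of controls blocked by dofetilide plus 5 SD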;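 also: thallium influx through hERG after potassium depolarization seen as dye fluorescence rise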
KCNK9 block: blocks the human KCNK9 two-pore domain potassium channel; Q9NPC2; HEK293 KCNK9, FluxOR thallium flux fluorescence; active compounds read low; B-score at 10 µM; 1.2% of 310,000 active; AID 488922;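 active = ratio B-score over 3 SD below the library mean, with starting fluorescence within 5 SD of its mean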;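 also: negative B-score means less thallium flux so channel inhibition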
KCNK9 inh conf: confirmation of human KCNK9 potassium channel inhibitors; shares compounds with KCNK9 block; HEK293 KCNK9 cells, FluxOR thallium flux fluorescence; inhibition, % at 10 µM; 43% of 4,900 active; AID 492992;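 active = thallium signal inhibited by more than 5 SD of the compound-free buffer control wells, on both duplicate plates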;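 also: 0% = assay buffer control wells without compound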
Kir2-1 spec: tests whether KCNK9 modulators also affect mouse Kir2.1 | 4% of 4,900 active | Kir2.1 cells, FluxOR thallium flux fluorescence | shares compounds with KCNK9 block | AID 492993 | inhibition, % at 10 µM;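 active = thallium signal drop more than 5 SD beyond the mean of the no-compound control wells, seen in both duplicate plates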;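 also: signal is fluorescence rise after thallium addition divided by baseline fluorescence; plate controls were assay buffer only for no effect and full block by chlorpromazine control for full effect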
KCNK9 uninduced: second counter-screen for KCNK9 modulators: effect in non-induced cells | shares compounds with KCNK9 block | non-induced KCNK9-HEK293, FluxOR thallium flux | inhibition, % at 10 µM | 40% of 4,900 active | AID 492997;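 active = thallium signal drop beyond 5 SD of the untreated control mean, on both duplicate plates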;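 also: plate controls were buffer only IC0 wells for no effect and SID17386958 at its maximal inhibitory level for full effect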
Active calls of the source: *; i = inactive; · = not tested or not shown. Hits are enriched below; roughly 3.7% of the tested compounds scored in any of these assays.

SMILES	Kir21 inh	KCNQ1 inh	KCNQ1 pot	KCNK3 block	hERG rescue	KCNK9 block	KCNK9 inh conf	Kir2-1 spec	KCNK9 uninduced
Nc1nc2nc(-c3ccccc3)cc(C(F)(F)F)c2s1	2	i	i	i	-3	i	·	·	·
CC(C)CNC(=S)N1CCN(C(c2ccccc2)c2ccccc2)CC1	-0.3	i	i	i	-8	i	·	·	·
CCOc1ccc(C(=O)NCCc2ccccc2)cc1	-0.32	i	i	i	-7	i	·	·	·
Cc1cc(C)c2oc(=O)cc(CN3CCN(Cc4ccccc4)CC3)c2c1	-0.85	i	i	i	-12	i	·	·	·
O=C(CNC(=O)c1ccc(Cl)cc1Cl)Nc1ccc(F)cc1	4	i	i	i	-1	i	·	·	·
Cc1cc(Cl)ccc1C(=O)C1CCCN(C(=O)c2cnsn2)C1 (stereo not drawn)	-1.8	i	i	i	-7	i	i	i	i
COc1ccc(-n2c(CCc3ccccc3)nnc2SCC(=O)NCc2ccccc2)cc1	-4.9*	i	i	i	-16	i	i	i	i
CC(CCc1ccccc1)NC(=O)CSc1ccccn1 (stereo not drawn)	-3.1	i	i	i	-8	i	·	·	·
Cc1ccc(Cl)cc1N1CCN(C(=O)CN(c2ccccc2)S(=O)(=O)N(C)C)CC1	0.27	i	i	i	-13	-9*	28%*	i	34%*
N#Cc1ccc(N2Cc3ccccc3C2=NC(=O)c2cccnc2Cl)cc1	2.1	i	i	i	-8	i	·	·	·
CCOc1ccccc1NC(=O)c1nc(-c2ccccc2)oc1C	0.06	i	i	i	-4	-12*	i	i	25%*
COC(=O)c1sc(NC(=O)c2ccc3c(c2)OCO3)c(C#N)c1C	·	·	·	i	·	·	·	·	·
CCCCN(CC(O)COc1cccc(C)c1)CC(O)COc1cccc(C)c1 (stereo not drawn)	-3	i	i	i	-18	i	i	i	42%*
C/C(=N\N=C(N)N)c1cccc(Cl)c1	-2.6	i	i	i	-4	i	·	·	·
O=C(CCCOc1cccc(Br)c1)NCCOc1ccccc1	2.1	i	i	i	-6	i	·	·	·
Cc1ccc(Nc2nc(CSc3nnc(-c4cccnc4)n3-c3ccccc3C)cs2)cc1	1.2	i	i	i	-14	-9.9*	i	i	i
Cn1cc(CNCc2ccc(-n3cccn3)cc2)c(-c2ccccc2F)n1	-0.2	i	i	i	-5	i	·	·	·
CC(C)CCNC(=O)c1onc(CSc2ccccc2)c1C(=O)NCCC(C)C	-0.77	i	i	i	-6	i	i	i	i
C/C(=N\Nc1cc(C(F)(F)F)ccc1Cl)c1ccccc1O	0.49	i	i	i	-12	i	i	i	i
Cc1cc(Cl)cc(C)c1OCCNCc1ccccc1	-11	i	i	i	-13	i	·	·	·
CCCCCN1C=CC=C/C1=C\C=C(C#N)C#N	0.1	i	i	i	-3	i	·	·	·
Cc1nc(N2CCC(C)CC2)c2nnn(Cc3ccccc3)c2n1	-0.03	i	i	i	-5	i	i	i	i
Cc1cc(C)n(-c2nc3ccccc3nc2N2CCCCCC2)n1	-2	i	i	i	-7	-9.9*	33%*	i	40%*
Cc1ccc(NC(=S)N(CCN(C)C)C(C)c2ccco2)cc1Cl (stereo not drawn)	1.2	i	i	i	-7	i	·	·	·
